Test results: ChEMBL document CHEMBL3763071, “Selective Human Estrogen Receptor Partial Agonists (ShERPAs) for Tamoxifen-Resistant Breast Cancer” (J Med Chem, 2016)
Calls of active or inactive are those of the source. The calls are words filed in the database; no cut-off is given here.

Experiments:
[1] = (§1) Antiproliferative activity against tamoxifen resistant human MCF7:5C cells assessed as inhibition of cell growth at 10 nM after 9 days by MTS assay; format: functional; conditions: 216 h
Outline: (§2)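 Tamoxifen-resistant MCF-7:5C cells (long-term estrogen-deprived MCF-7:ws8, phenol red-free RPMI with charcoal-dextran FBS) seeded 5000/well overnight, treated at 1, 10 or 100 nM with renewal every 3 days. […] Triplicates in at least three passages.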

[2] = (§3) Antiproliferative activity against tamoxifen resistant human MCF7:5C cells assessed as inhibition of cell growth at 100 nM after 9 days by MTS assay; format: functional; conditions: 216 h; outline: as §2
[3] = biological target: T1, Estrogen receptor (Homo sapiens, UniProt P03372); assay: Agonist activity at estrogen receptor alpha in human MCF7:WS8 cells after 18 hrs by dual luciferase reporter assay; format: cell-based
T1 sequence (P03372 whole entry): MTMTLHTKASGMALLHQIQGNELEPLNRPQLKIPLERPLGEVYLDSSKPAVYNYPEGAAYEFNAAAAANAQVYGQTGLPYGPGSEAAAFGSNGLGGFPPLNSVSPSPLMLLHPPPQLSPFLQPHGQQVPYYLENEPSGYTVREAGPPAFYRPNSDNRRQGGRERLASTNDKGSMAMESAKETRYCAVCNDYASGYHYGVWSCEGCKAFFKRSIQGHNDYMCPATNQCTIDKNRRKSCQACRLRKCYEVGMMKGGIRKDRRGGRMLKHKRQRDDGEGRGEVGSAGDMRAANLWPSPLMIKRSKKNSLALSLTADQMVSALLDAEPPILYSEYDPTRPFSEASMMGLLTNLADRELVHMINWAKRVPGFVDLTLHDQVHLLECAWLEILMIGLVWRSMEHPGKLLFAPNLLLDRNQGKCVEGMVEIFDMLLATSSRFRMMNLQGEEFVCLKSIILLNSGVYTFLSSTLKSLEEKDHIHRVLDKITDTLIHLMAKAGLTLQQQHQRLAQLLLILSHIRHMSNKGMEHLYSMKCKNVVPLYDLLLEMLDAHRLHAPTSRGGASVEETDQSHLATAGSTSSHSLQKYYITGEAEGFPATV

[4] = Cytotoxicity against human MCF7:WS8 cells at 0.1 to 1 uM after 3 days by MTT assay; format: cell-based; conditions: mcf7:ws8, 72 h
[5] = test system: MCF7:5C; assay: (§4) Antiproliferative activity against tamoxifen resistant human MCF7:5C cells assessed as inhibition of cell growth at 1 nM after 9 days by MTS assay; format: functional; outline: as §2
[6] = test system: MCF7:5C; assay: as §1; format: functional; outline: as §2
[7] = test system: MCF7:5C; assay: as §3; format: functional; outline: as §2
[8] = biological target: T1, Estrogen receptor; assay: Partial agonist activity at ERalpha in human MCF7:WS8 cells after 18 hrs by luciferase reporter gene assay; format: cell-based
Outline: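 MCF-7:ws8 cells kept in stripped medium 3 days, then transiently co-transfected (6 h) with 3×ERE-firefly luciferase and pRL-TK Renilla plasmids. […] EC50 and Emax derived; mean ± s.e.m. from at least three passages.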

[9] = biological target: T2, Estrogen receptor (Homo sapiens) (UniProt P03372); assay: Antagonist activity at ERalpha in human MCF7:WS8 cells assessed as E2-induced ERE activation after 18 hrs by luciferase reporter gene assay; format: cell-based
T2 sequence (whole entry): T1 sequence (P03372 whole entry)
Outline: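 ERE-luciferase reporter in MCF-7:ws8 cells held in stripped medium 3 days, co-transfected with 3×ERE (Xenopus vitellogenin A2)-firefly luciferase and pRL-TK Renilla plasmids for 6 h. […] Average of three passages.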

[10] = test system: T47D:A18; assay: Antitumor activity against tamoxifen resistant human T47D:A18 cells overexpressing PKC-alpha xenografted into BALB/c athymic mouse assessed as reduction in tumor size at 100 mg/kg administered via oral gavage daily measured upto 2 weeks; format: functional, organism-based
Outline: (§5)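 T47D:A18/PKCα xenografts established 12 weeks before dosing. Compound given orally at 100 mg/kg daily for 2 weeks in 0.1% Tween 80/10% PEG400/0.5% CMC, plus drinking water replaced by hydrogel suspension at 0.25 mg/mL. Tumor area (length/2 × width/2 × π) by calipers weekly; uteri excised and weighed at sacrifice (control n = 4, treated n = 6).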

[11] = biological target: T2, Estrogen receptor (Homo sapiens); assay: Partial agonist activity at biotinylated ERalpha LBD (unknown origin) assessed as increase in SRC3 coactivator recruitment after 1 hr by TR-FRET assay
Outline: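 Biotinylated ERα LBD (1 nM) premixed with streptavidin-terbium (0.25 nM). Fluorescein-labelled SRC3 was titrated with ligand at 20 μM. Incubation ran 1 h at room temperature in the dark. Read-out was TR-FRET: excitation 340 nm, emission 495 and 520 nm, 100-μs delay. Background from parallel wells without LBD was subtracted, and signal was plotted against log SRC3.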

[12] = as §4; format: functional; conditions: 216 h; outline: as §2
[13] = biological target: T2, Estrogen receptor (Homo sapiens); assay: Partial agonist activity at biotinylated ERalpha LBD (unknown origin) assessed as inhibition of E2-induced SRC3 coactivator recruitment after 1 hr by TR-FRET assay
[14] = biological target: T2, Estrogen receptor (Homo sapiens); assay: Partial agonist activity at estrogen receptor alpha in human MCF7:WS8 cells at 100 nM after 6 hrs in presence of 100 nM GPR30 inhibitor G15 by luciferase reporter gene assay; format: cell-based
[15] = test system: Mus musculus; assay: Toxicity in BALB/c athymic mouse xenografted with tamoxifen-resistant human T47D:A18 cells overexpressing PKC-alpha assessed as uterine weight at 100 mg/kg administered via oral gavage daily; format: organism-based; conditions: in vivo; outline: as §5

| Structure (SMILES) | inhibition at 0.01 µM [1] | inhibition at 0.1 µM [2] | EC50 ([3]; read-out: EC50) | Activity [4] | inhibition [5] | inhibition [6] | inhibition at 0.001 µM [12] | other results |
| --- | --- | --- | --- | --- | --- | --- | --- | --- |
| O=C(c1sc2cc(O)ccc2c1-c1ccc(F)cc1)C1CC1 | 79.6% | 146% | 13.9 nM | Non-toxic | inactive |  |  |  |
| Oc1ccc2cc(-c3ccc(F)cc3)sc2c1 |  |  |  |  |  |  |  | EC50 [3]: Not Active |
| Oc1ccc(Oc2c(-c3ccc(F)cc3)sc3cc(O)ccc23)cc1 |  |  | 6.2 nM | Non-toxic | inactive | inactive |  | inhibition [7]: inactive |
| C#Cc1ccc(C(=O)c2sc3cc(O)ccc3c2-c2ccc(F)cc2)cc1 | 79.9% | 85.6% | 5.3 nM | Non-toxic |  |  | 31.4% | EC50 [8]: 5.3 nM; inhibition [9]: Dose-dependent effect; Activity [10]: Active; Activity [11]: Active; Activity [13]: Active |
| Oc1ccc(Oc2sc3cc(O)ccc3c2-c2ccc(F)cc2)cc1 [TTC-352] | 104% | 123% | 0.8 nM | Non-toxic |  |  | 50.6% | Activity [14]: Active; EC50 [8]: 0.8 nM; inhibition [9]: Dose-dependent effect; Activity [11]: Active; Activity [13]: Active |
| Oc1ccc2c(-c3ccc(F)cc3)c(Oc3ccc(Cl)cc3)sc2c1 |  | 30.7% | 76.1 nM | Non-toxic | inactive | inactive |  | EC50 [8]: 76.1 nM; inhibition [9]: Dose-dependent effect |
| Oc1ccc2c(-c3ccc(F)cc3)c(Oc3ccc(F)c(F)c3)sc2c1 |  | 84.6% | 33.4 nM | Non-toxic | inactive | inactive |  |  |
| Oc1ccc2c(-c3ccc(F)cc3)csc2c1 |  |  |  |  |  |  |  | EC50 [3]: Not Active |
| O=C(c1ccc(O)cc1)c1sc2cc(O)ccc2c1-c1ccc(F)cc1 | 99.8% | 100% | 0.2 nM | Non-toxic |  |  | 95.4% |  |
| O=C(c1ccc(C(F)(F)F)cc1)c1sc2cc(O)ccc2c1-c1ccc(F)cc1 | 15.4% | 88.6% | 5.2 nM | Non-toxic | inactive |  |  | Activity [10]: Active; Activity [15]: Non-toxic |
| CS(=O)(=O)c1ccc(C(=O)c2sc3cc(O)ccc3c2-c2ccc(F)cc2)cc1 |  | 18.9% | 436 nM | Non-toxic | inactive | inactive |  |  |
| O=C(c1ccc(F)cc1)c1sc2cc(O)ccc2c1-c1ccc(F)cc1 | 32.4% | 131% | 18.5 nM | Non-toxic | inactive |  |  |  |
| O=C(c1ccc(C(F)(F)F)cc1)c1c(-c2ccc(Cl)cc2)sc2cc(O)ccc12 |  |  | 121 nM | Non-toxic | inactive | inactive |  | inhibition [7]: inactive |
| O=C(c1ccc(OCCN2CCCCC2)cc1)c1c(-c2ccc(O)cc2)sc2cc(O)ccc12 [RALOXIFENE] |  |  |  | Non-toxic | inactive | inactive |  | inhibition [7]: inactive |
| CN(C)c1ccc(C(=O)c2sc3cc(O)ccc3c2-c2ccc(F)cc2)cc1 | 15.1% | 111% | 30.6 nM | Non-toxic |  |  | 4.1% |  |
| O=C(c1ccc(C(F)(F)F)cc1)c1c(-c2ccc(F)cc2)sc2cc(O)ccc12 | 69.7% | 108% | 61.5 nM | Non-toxic |  |  | 55.6% |  |
| Oc1ccc2c(-c3ccc(F)cc3)c(Oc3ccc(F)cc3)sc2c1 |  | 86.6% | 36.8 nM | Non-toxic | inactive | inactive |  |  |
| Cc1ccc(C(=O)c2c(-c3ccc(O)cc3)sc3cc(O)ccc23)cc1 | 60.2% | 109% | 2.6 nM | Non-toxic |  |  | 11.5% |  |
| O=C(c1sc2cc(O)ccc2c1-c1ccc(F)cc1)C1CCCCC1 | 134% | 147% | 1 nM | Non-toxic |  |  | 21.4% |  |
| Cc1ccc(C(=O)c2sc3cc(O)ccc3c2-c2ccc(F)cc2)cc1 | 7.4% | 110% | 717 nM | Non-toxic |  |  | 13.3% |  |
| N#Cc1ccc(C(=O)c2sc3cc(O)ccc3c2-c2ccc(F)cc2)cc1 |  | 64.2% | 58.7 nM | Non-toxic |  |  | 2% |  |
